Assay results as given in BindingDB's records for doi:10.1016/j.bmcl.2018.12.060 (Yanbian University College of Pharmacy, 2019).

Each compound was assayed against Hypoxia-inducible factor 1-alpha (Homo sapiens, UniProt Q16665) (assay: Inhibition of HIF1alpha transcriptional activity in human Hep3B cells after 24 hrs in hypoxic condition by HRE-dual luciferase reporter gene assay).
Outline: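 Hep3B cells transiently co-transfected with pGL3-HRE-luciferase and pRL-CMV, after 24 h incubated under hypoxia with or without compound; luciferase activity measured after 24 h, ursolic acid as positive control; mean ± SD of three independent experiments.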

Chain of Hypoxia-inducible factor 1-alpha (Q16665 whole entry): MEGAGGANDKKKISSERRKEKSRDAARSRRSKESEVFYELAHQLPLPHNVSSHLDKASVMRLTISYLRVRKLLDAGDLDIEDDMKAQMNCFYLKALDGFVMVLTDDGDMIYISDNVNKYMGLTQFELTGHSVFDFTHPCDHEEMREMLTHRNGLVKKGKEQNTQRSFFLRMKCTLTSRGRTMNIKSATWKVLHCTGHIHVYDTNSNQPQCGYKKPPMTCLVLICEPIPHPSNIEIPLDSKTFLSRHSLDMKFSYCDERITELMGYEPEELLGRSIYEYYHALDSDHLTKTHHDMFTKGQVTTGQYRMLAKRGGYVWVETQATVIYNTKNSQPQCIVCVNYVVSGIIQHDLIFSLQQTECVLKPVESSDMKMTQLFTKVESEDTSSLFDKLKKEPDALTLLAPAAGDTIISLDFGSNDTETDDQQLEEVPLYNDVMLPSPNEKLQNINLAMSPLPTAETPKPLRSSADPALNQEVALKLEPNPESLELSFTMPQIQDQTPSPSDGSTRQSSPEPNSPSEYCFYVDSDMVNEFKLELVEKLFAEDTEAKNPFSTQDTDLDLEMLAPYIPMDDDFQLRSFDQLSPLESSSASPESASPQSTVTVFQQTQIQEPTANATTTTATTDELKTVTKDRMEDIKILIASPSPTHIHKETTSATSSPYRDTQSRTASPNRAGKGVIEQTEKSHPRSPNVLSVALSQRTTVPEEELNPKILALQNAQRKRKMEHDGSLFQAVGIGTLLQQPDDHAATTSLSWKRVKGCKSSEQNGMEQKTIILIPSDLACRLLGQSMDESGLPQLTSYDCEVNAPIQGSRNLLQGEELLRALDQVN

Question: Which IC50 does the source give for `C[C@H]1[C@H](C)CC[C@]2(C(=O)OCc3c(Cl)cccc3Cl)CC[C@]3(C)C(=CC[C@@H]4[C@@]5(C)CC/C(=N\NC(=N)N)C(C)(C)[C@@H]5CC[C@]43C)[C@H]12` here?
Answer: 13.3 µM

Question: `C[C@H]1[C@H](C)CC[C@]2(C(=O)O)CC[C@]3(C)C(=CC[C@@H]4[C@@]5(C)CC(=C\c6ccccc6Br)/C(=N\NC(=N)N)C(C)(C)[C@@H]5CC[C@]43C)[C@H]12` was tested. Which IC50 did it give?
Answer: > 100 µM

Question: Which IC50 does the source give for `C[C@H]1[C@H](C)CC[C@]2(C(=O)O)CC[C@]3(C)C(=CC[C@@H]4[C@@]5(C)CC/C(=N\NC(=N)N)C(C)(C)[C@@H]5CC[C@]43C)[C@H]12` here?
Answer: > 100 µM

Question: For `C[C@H]1[C@H](C)CC[C@]2(C(=O)O)CC[C@]3(C)C(=CC[C@@H]4[C@@]5(C)CC/C(=N\NC(N)=S)C(C)(C)[C@@H]5CC[C@]43C)[C@H]12`, which IC50 is on record?
Answer: 88.8 µM

Question: `COC(=O)[C@]12CC[C@@H](C)[C@H](C)[C@H]1C1=CC[C@@H]3[C@@]4(C)CC/C(=N\NC(=N)N)C(C)(C)[C@@H]4CC[C@@]3(C)[C@]1(C)CC2` was tested. Which IC50 did it give?
Answer: 6.7 µM

Question: With `CCOC(=O)[C@]12CC[C@@H](C)[C@H](C)[C@H]1C1=CC[C@@H]3[C@@]4(C)CC/C(=N\NC(=N)N)C(C)(C)[C@@H]4CC[C@@]3(C)[C@]1(C)CC2` as the compound, how does the IC50 read?
Answer: > 100 µM

Question: For `C[C@H]1[C@H](C)CC[C@]2(C(=O)OCc3cccc(Cl)c3)CC[C@]3(C)C(=CC[C@@H]4[C@@]5(C)CC/C(=N\NC(=N)N)C(C)(C)[C@@H]5CC[C@]43C)[C@H]12`, which IC50 is on record?
Answer: 30.3 µM

Question: Which IC50 does the source give for `Cc1ccc(COC(=O)[C@]23CC[C@@H](C)[C@H](C)[C@H]2C2=CC[C@@H]4[C@@]5(C)CC/C(=N\NC(=N)N)C(C)(C)[C@@H]5CC[C@@]4(C)[C@]2(C)CC3)cc1` here?
Answer: 10.3 µM

Question: `C[C@H]1[C@H](C)CC[C@]2(C(=O)O)CC[C@]3(C)C(=CC[C@@H]4[C@@]5(C)CC(=C\c6ccccc6Cl)/C(=N\NC(=N)N)C(C)(C)[C@@H]5CC[C@]43C)[C@H]12` was tested. Which IC50 did it give?
Answer: > 100 µM

Question: Which IC50 does the source give for `C[C@H]1[C@H](C)CC[C@]2(C(=O)O)CC[C@]3(C)C(=CC[C@@H]4[C@@]5(C)CC(=C\c6cccc(Cl)c6)/C(=N\NC(=N)N)C(C)(C)[C@@H]5CC[C@]43C)[C@H]12` here?
Answer: > 100 µM

Question: With `C[C@H]1[C@H](C)CC[C@]2(C(=O)O)CC[C@]3(C)C(=CC[C@@H]4[C@@]5(C)CC(=C\c6ccc(F)cc6)/C(=N\NC(=N)N)C(C)(C)[C@@H]5CC[C@]43C)[C@H]12` as the compound, how does the IC50 read?
Answer: > 100 µM

Question: With `C[C@H]1[C@H](C)CC[C@]2(C(=O)O)CC[C@]3(C)C(=CC[C@@H]4[C@@]5(C)CC(=C\c6cccc(Br)c6)/C(=N\NC(=N)N)C(C)(C)[C@@H]5CC[C@]43C)[C@H]12` as the compound, how does the IC50 read?
Answer: 75.4 µM

Question: For `C[C@H]1[C@H](C)CC[C@]2(C(=O)O)CC[C@]3(C)C(=CC[C@@H]4[C@@]5(C)CC(=C\c6c(Cl)cccc6Cl)/C(=N\NC(=N)N)C(C)(C)[C@@H]5CC[C@]43C)[C@H]12`, which IC50 is on record?
Answer: > 100 µM

Question: For `Cc1ccc(/C=C2\C[C@]3(C)[C@H]4CC=C5[C@@H]6[C@@H](C)[C@H](C)CC[C@]6(C(=O)O)CC[C@@]5(C)[C@]4(C)CC[C@H]3C(C)(C)\C2=N\NC(=N)N)cc1`, which IC50 is on record?
Answer: > 100 µM

Question: How did the IC50 turn out when `C[C@H]1[C@H](C)CC[C@]2(C(=O)O)CC[C@]3(C)C(=CC[C@@H]4[C@@]5(C)CC(=C\c6ccco6)/C(=N\NC(=N)N)C(C)(C)[C@@H]5CC[C@]43C)[C@H]12` was run?
Answer: > 100 µM

Question: For `C[C@H]1[C@H](C)CC[C@]2(C(=O)O)CC[C@]3(C)C(=CC[C@@H]4[C@@]5(C)CC(=C\c6cccs6)/C(=N\NC(=N)N)C(C)(C)[C@@H]5CC[C@]43C)[C@H]12`, which IC50 is on record?
Answer: 22.8 µM

Question: `CCCCCOC(=O)[C@]12CC[C@@H](C)[C@H](C)[C@H]1C1=CC[C@@H]3[C@@]4(C)CC/C(=N\NC(=N)N)C(C)(C)[C@@H]4CC[C@@]3(C)[C@]1(C)CC2` was tested. Which IC50 did it give?
Answer: > 100 µM

Question: For `C[C@H]1[C@H](C)CC[C@]2(C(=O)O)CC[C@]3(C)C(=CC[C@@H]4[C@@]5(C)CC(=C\c6ccccc6)/C(=N\NC(=N)N)C(C)(C)[C@@H]5CC[C@]43C)[C@H]12`, which IC50 is on record?
Answer: 37.8 µM

Question: `C[C@H]1[C@H](C)CC[C@]2(C(=O)O)CC[C@]3(C)C(=CC[C@@H]4[C@@]5(C)CC(=C\c6cccc7ccccc67)/C(=N\NC(=N)N)C(C)(C)[C@@H]5CC[C@]43C)[C@H]12` was tested. Which IC50 did it give?
Answer: > 100 µM

Question: For `C[C@H]1[C@H](C)CC[C@]2(C(=O)OCc3ccc(Cl)cc3)CC[C@]3(C)C(=CC[C@@H]4[C@@]5(C)CC/C(=N\NC(=N)N)C(C)(C)[C@@H]5CC[C@]43C)[C@H]12`, which IC50 is on record?
Answer: 21.1 µM

Question: For `C[C@H]1[C@H](C)CC[C@]2(C(=O)O)CC[C@]3(C)C(=CC[C@@H]4[C@@]5(C)CC(=C\c6ccc(Cl)cc6Cl)/C(=N\NC(=N)N)C(C)(C)[C@@H]5CC[C@]43C)[C@H]12`, which IC50 is on record?
Answer: 90.4 µM

Question: Which IC50 does the source give for `C[C@H]1[C@H](C)CC[C@]2(C(=O)O)CC[C@]3(C)C(=CC[C@@H]4[C@@]5(C)CC/C(=N\NC(N)=O)C(C)(C)[C@@H]5CC[C@]43C)[C@H]12` here?
Answer: 13.3 µM

Question: How did the IC50 turn out when `C[C@H]1[C@H](C)CC[C@]2(C(=O)OCc3ccc(Cl)cc3Cl)CC[C@]3(C)C(=CC[C@@H]4[C@@]5(C)CC/C(=N\NC(=N)N)C(C)(C)[C@@H]5CC[C@]43C)[C@H]12` was run?
Answer: 40.5 µM

Question: For `C[C@H]1[C@H](C)CC[C@]2(C(=O)O)CC[C@]3(C)C(=CC[C@@H]4[C@@]5(C)CC(=C\c6cccc(F)c6)/C(=N\NC(=N)N)C(C)(C)[C@@H]5CC[C@]43C)[C@H]12`, which IC50 is on record?
Answer: > 100 µM

Question: `C[C@H]1[C@H](C)CC[C@]2(C(=O)O)CC[C@]3(C)C(=CC[C@@H]4[C@@]5(C)CC(=C\c6ccc([N+](=O)[O-])cc6)/C(=N\NC(=N)N)C(C)(C)[C@@H]5CC[C@]43C)[C@H]12` was tested. Which IC50 did it give?
Answer: > 100 µM

Question: Which IC50 does the source give for `C[C@H]1[C@H](C)CC[C@]2(C(=O)O)CC[C@]3(C)C(=CC[C@@H]4[C@@]5(C)CC(=C\c6ccccc6F)/C(=N\NC(=N)N)C(C)(C)[C@@H]5CC[C@]43C)[C@H]12` here?
Answer: > 100 µM

Question: With `C[C@H]1[C@H](C)CC[C@]2(C(=O)O)CC[C@]3(C)C(=CC[C@@H]4[C@@]5(C)CC[C@H](O)C(C)(C)[C@@H]5CC[C@]43C)[C@H]12` [3beta-hydroxyurs-12-en-28-oic acid] as the compound, how does the IC50 read?
Answer: > 100 µM
